No end group written: not given here.
Columns and labels:
[1] = system: macrophages isolated from αMβ2-deficient mice; assay: Transwell migration of thioglycolate-elicited peritoneal macrophages; type: cell-based; conditions: 90 min, LL-37 1 μg/mL, fMLP 100 nM
Summary of the method: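 Thioglycolate-elicited peritoneal monocyte/macrophages from wild-type and αMβ2-deficient mice, purified by anti-F4/80-PE selection. Placed in Transwell inserts with chemoattractant below: LL-37 1 μg/mL or fMLP 100 nM. Allowed to migrate 90 min.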

U937 monocytic cells = assay: Chemotaxis of U937 cells towards an agarose drop on coverslips; type: cell-based, human; conditions: agarose gel with 15 μg/mL LL-37; 2 h at 37 °C
Summary of the method: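 U937 cells on 22 × 22 mm coverslips. A 10 μL drop of 1% agarose in HBSS, with LL-37 at 15 μg/mL final, sits ~1.5 mm from one corner; a control agarose drop sits in the opposite corner; both polymerise 5 min. Coverslips are submerged in RPMI 1640/10% FBS. 5 × 10^4 cells are loaded centrally, then 2 h at 37 °C, 5% CO2. Migration photographed at 2 mm intervals (20× objective); blocking variant uses anti-αM mAb 44a.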

[2] = system: αMβ2-expressing HEK293 cells; assay: Transwell migration of αMβ2-expressing HEK293 cells; type: cell-based; conditions: concentration-dependent, 16 h at 37 °C
Summary of the method: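 Transwell, 5 μm pores: 3 × 10^5 αMβ2-HEK293 cells in the upper chamber, LL-37 (0.1–2 μg/mL) below, 16 h at 37 °C. Cells on the filter underside are fixed with paraformaldehyde, hematoxylin-stained and counted (mean cells/view ± standard error, ≥3 experiments). Blocking: 15 min pretreatment with 20 μg/mL anti-αM 44a, anti-β2 IB4 or non-inhibitory OKM1, LL-37 at 0.5 μg/mL. Medium-alone control.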

αMβ2 on neutrophils = assay: Flow cytometry of the activation-dependent CBRM1/5 epitope on neutrophils; type: cell-based, human
Summary of the method: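 Human blood neutrophils, isolated sterilely, at 10^6 per 0.1 mL in HBSS/0.1% BSA. Exposed 5 min at 22 °C to LL-37 (0.5–10 μg/mL) or fMLP (200 nM). Then Alexa 488-conjugated activation-dependent mAb CBRM1/5, 30 min on ice. Epitope-positive cells counted by flow cytometry. Some samples pretreated with NIF (1 μg/mL) before LL-37 at 4 or 10 μg/mL.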

αMI-domain [3] = target: T1, αMI-domain (Homo sapiens, UniProt P11215); type: binding
αMI-domain [4] = target: T1, αMI-domain; conditions: covalently coupled to the cellulose membrane; cited from earlier work

T1 sequence (P11215 139-331): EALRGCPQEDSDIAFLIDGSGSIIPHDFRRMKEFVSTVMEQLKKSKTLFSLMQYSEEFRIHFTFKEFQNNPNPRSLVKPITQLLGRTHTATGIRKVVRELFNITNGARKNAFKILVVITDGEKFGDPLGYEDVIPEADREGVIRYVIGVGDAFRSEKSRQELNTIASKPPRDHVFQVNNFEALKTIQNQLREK

Compound | IC50 (αMI-domain [3]) [µM] | other results
LLGDFFRKSKEKIGKEFKRIVQRIKDFLRNLVPRTES [LL-37] |  | migration of macrophages from αMβ2-deficient mice [1]: did not induce migration; chemotactic response of U937 cells (U937 monocytic cells): induced a chemotactic response; LL-37 concentrations at which migration occurred [2]: 0.1 to 2 µg/mL; number of cells expressing the activation epitope compared with fMLP (αMβ2 on neutrophils; 10 μg/mL LL-37 versus fMLP 200 nM): slightly higher; expression of the CBRM1/5 activation epitope on neutrophils (αMβ2 on neutrophils; LL-37 0.5–10 μg/mL, 5 min at 22 °C, mAb CBRM1/5-Alexa 488, FACS): induced expression of the CBRM1/5 epitope in a concentration-dependent manner
RKLRSLWRR [RKLRSLWRR] | 2.5 ± 0.2 | 
YSMKKTTMKIIPFNRLTIG [P2] |  | αMI-domain binding of the cellulose-coupled peptide (αMI-domain [4]): bound the αMI-domain
GRLPMPW [GRLPMPW] | 36 ± 7 | 
LQLRFPRFV [LQLRFPRFV] | 10.5 ± 1.6 | 
CC(C)C[C@H](NC(=O)[C@H](CC(C)C)NC(=O)[C@H](CCCNC(=N)N)NC(=O)[C@@H](N)CC(N)=O)C(=O)N[C@@H](CC(C)C)C(=O)N[C@H](C(=O)NCC(=O)O)[C@@H](C)O [NRLLLTG] | 110 ± 16 | 
fMLP |  | migration of macrophages from αMβ2-deficient mice [1]: migrated
SSVKKYRPKYCGS [CCN1-H2] |  | αMI-domain binding of the cellulose-coupled peptide (αMI-domain [4]): bound the αMI-domain
QVLRIRKRA [QVLRIRKRA] | 8.4 ± 0.5 | 
SVNKYRGTAGNA [SVNKYRGTAGNA] | 93 ± 11 | 
ARLPIWF [ARLPIWF] | 17 ± 3 | 
TMKIIPFNRLTIG [P2-C] | 30 ± 2.5 | 

— article PMC4532391 (Biochemistry, 2015)
